In ChEMBL document CHEMBL4513216, “Probing the Open Global Health Chemical Diversity Library for Multistage-Active Starting Points for Next-Generation Antimalarials” (ACS Infect Dis, 2020):

assay: Toxicity liver stage against HepG2, at 10uM; format: cell-based; design: test concentration 10 uM, cell line HepG2-A16-CD81EGFP; conditions: human, HepG2-A16-CD81EGFP cells; read-out: INHIBITION
Summary of the method: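 Uninfected HepG2-A16-CD81EGFP cells, 3 × 10^3 per well, 1536-well, plated on prespotted compound at 10 μM final, parasite-free screening media added to match infected plates; puromycin 10 μM positive, DMSO 0.5% negative; run in parallel with 48 h PbLuc assay at 37 °C, 5% CO2; viability by CellTiter-Glo luminescence, normalized to controls.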

Compared with `CN(C)S(=O)(=O)N1CC[C@]2(C[C@@H](OCC3CC3)CO2)C1`, `Cc1nn(C)cc1C(=O)N1C[C@@H]2CC[C@H]1CN(S(=O)(=O)N(C)C)C2` is higher in cytotoxicity at 10 µM: 8.88% for the first, 19.8% for the second.

Compared with `CCC(C)N(Cc1cnc(NCC(=O)O)nc1)Cc1ccsc1` (stereo unspecified), `Cc1ccsc1CN(C)Cc1ncccc1C(=O)O` is lower in cytotoxicity at 10 µM: 0.866% for the first, -2.55% for the second.

Going from `CCn1nc(CC(C)C)cc1C(=O)N1CCC2(CC1)[C@H](O)C[C@@H]2O` to `O=C(c1ccccn1)N1CCC2(CC1)COC(COCC1CC1)C2` (stereo unspecified), the cytotoxicity at 10 µM rises from -7.2% to 5.14%.

First: COc1cccc(OCCNCc2c(C)nn(C)c2N(C)C)c1
Second: COCCN(Cc1sccc1C)C(=O)COc1cccnc1
The cytotoxicity at 10 µM of the first is higher: 1.25% for the first, -138% for the second.

First: NC(=O)CN1CCC(C(=O)NCC(O)c2cccc(F)c2)CC1 (stereo unspecified)
Second: Cc1cccc(Nc2cc(C)nc(C3CCCCN3CC(N)=O)n2)n1 (stereo unspecified)
The cytotoxicity at 10 µM of the first is higher: 10.8% for the first, -4.03% for the second.

Compared with `CCOc1ccc(Cl)cc1NC(=O)N1CCC(n2cncn2)CC1`, `CN1CCC(N(C)CCC(=O)N2CCC(Oc3ccc(Cl)cc3)CC2)C1` (stereo unspecified) is higher in cytotoxicity at 10 µM: 4.93% for the first, 7.04% for the second.

Going from `Cc1oncc1C(=O)N1CC[C@H]2[C@H](CO[C@@H]2CNS(C)(=O)=O)C1` to `CCS(=O)(=O)NC[C@]12COC[C@H]1CN(Cc1cc(C)on1)C2`, the cytotoxicity at 10 µM rises from 0.0508% to 2.34%.

First: COc1cc(C(N)=O)c(N(C)S(C)(=O)=O)cc1OC
Second: COc1cc(C)c(C2CC(=O)Nc3cc(NS(C)(=O)=O)ccc32)cc1C (stereo unspecified)
The cytotoxicity at 10 µM of the first is higher: -7.39% for the first, -15% for the second.

Compared with `Cc1cc2n(n1)CC(CNCc1ccc(-n3cccn3)cc1)CN2` (stereo unspecified), `CNc1cc(C2CCCN2C(=O)CCc2ccccc2F)ccn1` (stereo unspecified) is higher in cytotoxicity at 10 µM: -2.95% for the first, -2.01% for the second.

First: Cc1cc(-c2cncnc2)ccc1OCC(N)=O
Second: CCOc1ccc(C(=O)CCC(=O)NCCc2nncn2CC)cc1C
The cytotoxicity at 10 µM of the first is higher: 8.07% for the first, -10.7% for the second.

First: Cc1ccc2c(n1)N(CCn1cccn1)CCN(S(C)(=O)=O)C2
Second: COCCC(=O)N1CCN(CC2CC2)c2nc(C)ccc2C1
The cytotoxicity at 10 µM of the first is higher: 13.5% for the first, 9.88% for the second.

Compared with `CSCC(C)(O)CNc1ncccc1I` (stereo unspecified), `COc1ncc(Cl)c(NCc2ccc(C(=O)N(C)C)cc2)n1` is higher in cytotoxicity at 10 µM: -2.36% for the first, 9.95% for the second.

Going from `CCc1ncc(C(=O)NCCNC(=O)Cc2ccc(F)cc2)s1` to `O=C(NCCNc1ncccn1)N1CCCC1c1ccc(F)cc1` (stereo unspecified), the cytotoxicity at 10 µM rises from -2.57% to 0.932%.

Going from `Cn1ncc2c1CCCC2NCc1cccc(OC2CCCC2)c1` (stereo unspecified) to `O=C(CCN1CCCO1)N1CC[C@@H](c2ccc3ccccc3c2)[C@H](O)C1`, the cytotoxicity at 10 µM rises from -19.3% to -1.04%.

Compared with `c1nc(N2CCN(Cc3nnnn3C3CC3)CC2)c2sccc2n1`, `O=C(c1sccc1C1CC1)N1CCN(c2cnccn2)CC1` is lower in cytotoxicity at 10 µM: 24.5% for the first, -2.92% for the second.

Going from `Cc1nc(-c2ccsc2)ccc1C(=O)N(C)CC1CC1` to `Cc1nc(-c2ccccc2)ccc1C(=O)N1CCn2c(C)nnc2C1`, the cytotoxicity at 10 µM rises from 2.83% to 4.01%.

Going from `O=C(NC1CC1)[C@@H]1CN(Cc2ccc3c(c2)OCO3)C[C@H]2OCC[C@H]21` to `O=C([C@H]1CN(Cc2ccoc2)C[C@H]2OCC[C@@H]12)N1CCCCO1`, the cytotoxicity at 10 µM rises from -1.79% to 7.86%.

Compared with `Cc1nc(-c2ccco2)ccc1C(=O)N1CCn2c(C)nnc2C1`, `COCc1ncn2c1CN(C(=O)c1ccc3ccccc3n1)CC2` is higher in cytotoxicity at 10 µM: -5.83% for the first, 8.42% for the second.

First: COC(=O)CNC(=O)C12CCC(=O)N1c1cc(Cl)ccc1S2 (stereo unspecified)
Second: CO[C@@H]1CC[C@H]2[C@H]1OCCN2Cc1ccc(F)c(F)c1
The cytotoxicity at 10 µM of the first is lower: -0.748% for the first, 4.33% for the second.

Going from `O=C(C1CCOCC1)N1C[C@H]2CCC[C@@]2(COc2cccnc2)C1` to `O=C(C1CCOCC1)N1CCOC(CC2CCCCC2)C1` (stereo unspecified), the cytotoxicity at 10 µM falls from -1.18% to -5.56%.

Compared with `CC(C)(C)c1cc(C[C@H]2CNCC[C@H]2CC(=O)NC2CCCCC2)no1`, `CCN1CC(C(=O)NCc2nc(C3CCCCC3)no2)CC1=O` (stereo unspecified) is lower in cytotoxicity at 10 µM: 2.82% for the first, -3.68% for the second.

Going from `CN(C)C[C@]12COC[C@H]1CN(Cc1ccc3ccccc3n1)C2` to `Cc1cnn(CC2CN(c3nc4ccccc4o3)CCO2)c1` (stereo unspecified), the cytotoxicity at 10 µM falls from 6.77% to -16.5%.

Compared with `Cc1ccc(CN2CCC3(CC2)C(=O)N(C)c2ccccc23)s1`, `CCN1CCCC(O)(c2nc(C)c(CCOc3ccccc3F)s2)CC1` (stereo unspecified) is lower in cytotoxicity at 10 µM: -5.68% for the first, -32.1% for the second.

First: CCCS(=O)(=O)N1CCc2onc(CNc3ncccn3)c2C1
Second: CCc1nc(NS(=O)(=O)c2cc(C)ccc2F)no1
The cytotoxicity at 10 µM of the first is higher: -2.25% for the first, -4.71% for the second.

Going from `CC(C)=CCNC1CCCN(c2ccc(C)nn2)C1` (stereo unspecified) to `Cc1ccc(N2CC[C@H]3OCC[C@@]3(C(=O)N3CCCO3)C2)nn1`, the cytotoxicity at 10 µM falls from 5.23% to -1.22%.

First: C[C@@H]1CN(C(=O)CCc2cnn(C)c2)C[C@@]1(O)C1CCC1
Second: C[C@@H]1CN(c2ccc(Cl)cn2)CC[C@@]1(O)C1CCOCC1
The cytotoxicity at 10 µM of the first is lower: -11.4% for the first, -2.54% for the second.

`OC1CCN(Cc2cc3c(cc2Br)OCCO3)CC1` and `Cc1n[nH]cc1CNCC1(c2ccc3c(c2)OCO3)CCOCC1` are the same in cytotoxicity at 10 µM: 7.73% for the first, 7.73% for the second.

Compared with `O=C(Cc1cccc(F)c1F)NC1COc2ccccc2C1=O` (stereo unspecified), `O=C(COc1cccc2c1CCC2=O)NCCSc1ccccc1` is lower in cytotoxicity at 10 µM: 10.4% for the first, -1.22% for the second.

Compared with `CN1CCOC(CNC(=O)COc2ccc(F)cc2F)C1` (stereo unspecified), `CNC(=O)c1ccc(C2CN(C(=O)c3c[nH]nc3C)CCO2)nc1` (stereo unspecified) is lower in cytotoxicity at 10 µM: -5.51% for the first, -19.3% for the second.

Compared with `Fc1ccccc1-c1nnn(CCCc2nn[nH]n2)n1`, `C[C@]1(O)CCN(Cc2ncccc2F)C[C@@H]1Oc1ccccc1` is lower in cytotoxicity at 10 µM: -4.3% for the first, -21.4% for the second.

Compared with `O=C(CN1CC(c2nc(C3CC3)no2)C1)NCC1CCCO1` (stereo unspecified), `O=C(CCCn1cncn1)N1CCCC1c1noc(C2CC2)n1` (stereo unspecified) is lower in cytotoxicity at 10 µM: -6.66% for the first, -31.5% for the second.

First: Cc1cc(C(=O)NCc2ccnc(N3CCN(C)CC3)c2)c(C)s1
Second: COc1ccccc1OC1(C(=O)O)CCN(c2nccnc2C)CC1
The cytotoxicity at 10 µM of the first is lower: -10.7% for the first, -10.4% for the second.

Compared with `Clc1cccc(-c2nc(CNC3CCc4ncnn4C3)co2)c1` (stereo unspecified), `O=C(CCc1nc2cc(Br)cnc2[nH]1)NCc1cccnc1` is lower in cytotoxicity at 10 µM: 2.56% for the first, -0.874% for the second.

Going from `COCC(O)CNc1ccc(C#N)cc1C(F)(F)F` (stereo unspecified) to `CNCC[C@H]1CC(C)(C)Oc2ccc(OCC3CC3)cc21`, the cytotoxicity at 10 µM falls from 13.3% to -9.44%.

Compared with `Cc1csc(CNC(=O)NCC2(c3ccc4c(c3)OCO4)CC2)n1`, `Cc1nc(CN2CCC3(CCCN(Cc4ccncc4)C3)C2=O)cs1` (stereo unspecified) is higher in cytotoxicity at 10 µM: 0.0902% for the first, 1.38% for the second.

Going from `Cc1cc(C(=O)CN2C(=O)c3ccccc3CS2(=O)=O)c(C)[nH]1` to `Cc1cc(C(=O)NS(C)(=O)=O)c(C)n1-c1ccccc1`, the cytotoxicity at 10 µM falls from 13.5% to -8.81%.

Compared with `O=C(c1nc2c(s1)CCCN2CC1CC1)N1CCCC1`, `O=C1NCCN(CC2CCCCC2)C1CC(=O)N1CCc2n[nH]cc2C1` (stereo unspecified) is lower in cytotoxicity at 10 µM: 15.2% for the first, -3.76% for the second.

Going from `CC(C)CCC(=O)Nc1ccc2oc(=O)n(CCN(C)C)c2c1` to `CN(C)C(=O)COCc1cncc2c1CCN(Cc1ccccc1)C2`, the cytotoxicity at 10 µM rises from -9.15% to -4.24%.

Compared with `CCOCc1nn(CC2CC2)c2c1CN(C(=O)c1ccno1)CC2`, `O=C(CC1CC1)NCc1cn2c(n1)CN(Cc1nccs1)CC2` is lower in cytotoxicity at 10 µM: 1.99% for the first, -74.1% for the second.

Going from `O=C(Nc1ccncc1)NC1CCN(c2ccccc2OC(F)F)C1` (stereo unspecified) to `CCc1nc(CN(C)C2CCN(CC(=O)N3CCOCC3)C2)no1` (stereo unspecified), the cytotoxicity at 10 µM falls from 15.6% to -5.32%.

`COCCNC(=O)C[C@@H]1COC[C@H]2CN(C(=O)C3CCOCC3)C[C@@H]12` gave a cytotoxicity at 10 µM of -94.8%.
